Measured values: ChEMBL document CHEMBL3243935, “Analgesic and tranquilizing activity of 5,8-disubstituted 2-aminomethyl-3,4-dihydronaphthalenes” (J Med Chem, 1978)
Activity calls are given as the source filed them.

Experiments:
[1] = tested on: Mus musculus; experiment: Analgesic activity in Swiss CD mouse at 100 mg/kg, ip measured 0.5 hr post treatment by hot-plate method relative to control; type: functional; conditions: route intraperitoneal
How it was run: (§1)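 Male mice, about 20 g, dosed ip in saline. Each mouse was dropped into a glass cylinder on an aluminium plate held at 57 °C. Latency to the first flick of a hind foot was timed at 0.5 and 2 h post-dose, with a 10-s cutoff. At least ten mice per dose. Percent control = mean latency ÷ mean control latency × 100; 200% was the lower bound of activity.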

[2] = tested on: Mus musculus; experiment: Analgesic activity in Swiss CD mouse at 100 mg/kg, ip measured 2 hrs post treatment by hot-plate method relative to control; type: functional; conditions: route intraperitoneal; how it was run: as §1
[3] = tested on: Mus musculus; experiment: Analgesic activity in Swiss CD mouse assessed as elevation of response latency at 100 mg/kg, ip measured 0.5 hr post treatment by tail flick method relative to control; type: functional; conditions: route intraperitoneal
How it was run: (§2)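 Male mice, about 20 g, dosed ip in saline (solution or suspension). High-intensity heat was focused on the tail, and latency to a sudden tail flick was timed, with a 10-s cutoff. Tests ran at 0.5 and 2 h post-dose, with at least ten mice per dose. Percent control = mean latency ÷ mean control latency × 100; 200% was the lower bound of activity.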

[4] = tested on: Mus musculus; experiment: Analgesic activity in Swiss CD mouse assessed as elevation of response latency at 100 mg/kg, ip measured 2 hrs post treatment by tail flick method relative to control; type: functional; conditions: route intraperitoneal; how it was run: as §2
[5] = tested on: Rattus norvegicus; experiment: Neuroleptic activity in ip dosed Sprague-Dawley CD rat assessed as reversal of amphetamine-induced stereotypy compound administered 1hr prior challenge; type: functional
How it was run: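 Rats dosed ip, then given amphetamine sulfate 5 mg/kg 1 h later. The ED50 is the dose that reverses the amphetamine-induced stereotypy.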

[6] = tested on: Rattus norvegicus; experiment: Neuroleptic activity in decarboxylase-inhibited Sprague-Dawley CD rat brain assessed as increase in DOPA accumulation at 0.01 mmol/kg relative to control; type: functional; parameters: scale not given: the % may be the effect or the level left
[7] = tested on: Mus musculus; experiment: Analgesic activity in Swiss CD mouse at 32 mg/kg, ip measured 0.5 hr post treatment by hot-plate method relative to control; type: functional; conditions: route intraperitoneal; how it was run: as §1
[8] = tested on: Mus musculus; experiment: Analgesic activity in Swiss CD mouse at 32 mg/kg, ip measured 2 hrs post treatment by hot-plate method relative to control; type: functional; conditions: route intraperitoneal; how it was run: as §1
[9] = tested on: Mus musculus; experiment: Analgesic activity in Swiss CD mouse assessed as elevation of response latency at 32 mg/kg, ip measured 0.5 hr post treatment by tail flick method relative to control; type: functional; conditions: route intraperitoneal; how it was run: as §2
[10] = tested on: Mus musculus; experiment: Analgesic activity in Swiss CD mouse assessed as elevation of response latency at 32 mg/kg, ip measured 2 hrs post treatment by tail flick method relative to control; type: functional; conditions: route intraperitoneal; how it was run: as §2
[11] = Toxicity in ip dosed Swiss CD mouse measured 0.5 to 2 hrs post treatment; type: organism-based; conditions: in vivo
[12] = tested on: Rattus norvegicus; experiment: Analgesic activity in Sprague-Dawley CD rat at 32 mg/kg, ip measured 0.5 to 2 hrs post treatment by flinch-jump method relative to control; type: functional, organism-based; parameters: dose 32 mg/kg
How it was run: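 Male rats, 200-300 g, dosed ip (saline solution or suspension). A single rising series of 1-s foot shocks was given just before and at 0.5 and 2 h after dosing. The minimum shock intensity (mA) evoking each behaviour was recorded. No response at the 2.2-mA level counted as activity. At least five rats per dose.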

[13] = tested on: Mus musculus; experiment: Analgesic activity in ip dosed Swiss CD mouse by hot-plate method relative to control in presence of naloxone; type: functional, organism-based
[14] = tested on: Mus musculus; experiment: Analgesic activity in ip dosed Swiss CD mouse by tail flick method relative to control in presence of naloxone; type: functional, organism-based
[15] = organism: Mus musculus; experiment: Toxicity in Swiss CD mouse assessed as Straub tail symptom; type: organism-based; conditions: in vivo
[16] = organism: Rattus norvegicus; experiment: Toxicity in Sprague-Dawley CD rat assessed as Straub tail symptom; type: organism-based; conditions: in vivo
[17] = organism: Canis familiaris; experiment: Analgesic activity in dog assessed as increase in response threshold by radiant heat method; type: functional, organism-based; conditions: Canis lupus familiaris
How it was run: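 Male mongrel dogs (9-12 kg) given drug sc or orally; radiant heat threshold read as reflex fasciculations of the back muscles. Tested at 0.5 and 2 h after dosing, with the end point expressed as percent of control latency.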

| SMILES | Activity [1] | Activity [2] | Activity [3] | Activity [4] | also measured |
| --- | --- | --- | --- | --- | --- |
| COc1ccc(Cl)c2c1CCC(CN1CCCCC1)=C2.Cl | 155% | 127% | 212% | 167% | – |
| CN1CCN(CC/C=C2/c3ccccc3Sc3ccc(S(=O)(=O)N(C)C)cc32)CC1 [THIOTHIXENE] | – | – | – | – | ED50 [5]: 0.32 mg/kg |
| COc1ccc2c(c1)CCC(CN1CCCC1)=C2.Cl | 96% | 103% | 92% | 92% | – |
| COc1cc2c(cc1OC)CCC(CN1CCCC1)=C2.Cl | 173% | 135% | 101% | 95% | – |
| COc1ccc(Cl)c2c1CCC(CN1CCC3(CC1)C(=O)NCN3c1ccccc1)=C2 | – | – | – | – | ED50 [5]: 1 mg/kg; Activity [6]: 154% |
| COc1ccc(Cl)c2c1CCC(CN1CCN(C)CC1)=C2 | 274% | 218% | 198% | 137% | – |
| COc1ccc(Cl)c2c1CCC(CN1CCC(C(=O)N3CCOCC3)CC1)=C2.Cl | 107% | 95% | 162% | 133% | – |
| COc1ccc(OC)c2c1C=C(CN1CCCC1)CC2.Cl | – | – | – | – | Activity [7]: 177%; Activity [8]: 132%; Activity [9]: 111%; Activity [10]: 99%; LD50 [11]: 32 mg/kg |
| COc1ccc(Cl)c2c1CCC(CN1CCN(c3cccc(C(F)(F)F)c3)CC1)=C2.O | 167% | 149% | 119% | 118% | – |
| COc1ccc(Cl)c2c1CCC(CN1CCC(O)(c3ccc(Cl)cc3)CC1)=C2.O=S(=O)(O)O | 177% | 102% | 162% | 123% | – |
| COc1ccc(F)c2c1CCC(CN1CCCC1)=C2.Cl | – | – | – | – | Activity [7]: 183%; Activity [8]: 149%; Activity [9]: 170%; Activity [10]: 141%; LD50 [11]: 32 mg/kg |
| COc1ccc(C)c2c1CCC(CN1CCCC1)=C2.Cl | – | – | – | – | Activity [7]: 177%; Activity [8]: 145%; Activity [9]: 177%; Activity [10]: 135%; LD50 [11]: 32 mg/kg |
| COc1ccc(Cl)c2c1CCC(CN1CCC(C(=O)N3CCCC3)CC1)=C2.Cl.O | 213% | 155% | 262% | 172% | Activity [6]: 332% |
| COc1ccc(Cl)c2c1CCC(CN1CCCC(C(N)=O)C1)=C2.Cl (stereo unspecified) | 197% | 170% | 91% | 106% | Activity [12]: inactive |
| CCOC(=O)N1CCN(CC2=Cc3c(Cl)ccc(OC)c3CC2)CC1.Cl | 274% | 233% | 223% | 199% | – |
| CCN(CC)C(=O)C1CCCN(CC2=Cc3c(Cl)ccc(OC)c3CC2)C1.Cl.O (stereo unspecified) | 107% | 175% | 250% | 214% | Activity [12]: inactive |
| CNC(=O)C1CCN(CC2=Cc3c(Cl)ccc(OC)c3CC2)CC1.Cl.O | 221% | 167% | 208% | 166% | – |
| CCC(=O)O[C@](Cc1ccccc1)(c1ccccc1)[C@H](C)CN(C)C [PROPOXYPHENE] | 139% | 138% | 169% | 146% | – |
| COc1ccc(Cl)c2c1CCC(CN1CCN(S(N)(=O)=O)CC1)=C2.Cl | 123% | 109% | 104% | 88% | – |
| COc1ccc(Cl)c2c1CCC(CN1CCC(O)CC1)=C2.Cl | 174% | 142% | 239% | 180% | – |

| SMILES | Activity [1] | Activity [2] | Activity [3] | Activity [4] | also measured |
| --- | --- | --- | --- | --- | --- |
| COc1ccc(Cl)c2c1CCC(CN1CCC(O)(c3ccccc3)CC1)=C2.Cl | 249% | 175% | 196% | 158% | – |
| COc1ccc(N2CCN(CC3=Cc4c(Cl)ccc(OC)c4CC3)CC2)cc1 | 129% | 120% | 131% | 123% | – |
| C=CCNCC1=Cc2c(Cl)ccc(OC)c2CC1.Cl | 158% | 115% | 131% | 108% | – |
| COc1ccc(Cl)c2c1CCC(CN1CCN(c3ccc(Cl)cc3)CC1)=C2 | 202% | 160% | 184% | 159% | – |
| COc1ccc(Cl)c2c1CCC(CN1CCC(c3ccccc3)CC1)=C2.O | 233% | 171% | 109% | 106% | – |
| Cc1cc(C)c2c(c1)C=C(CN1CCCC1)CC2.Cl | – | – | – | – | Activity [7]: 126%; Activity [8]: 120%; Activity [9]: 124%; Activity [10]: 126%; LD50 [11]: 32 mg/kg |
| COc1ccc(Cl)c2c1CCC(CNCC1CC1)=C2.Cl | 224% | 171% | 203% | 162% | – |
| Br.COc1cccc2c1CCC(CN1CCCC1)=C2 | – | – | – | – | Activity [7]: 129%; Activity [8]: 103%; Activity [9]: 80%; Activity [10]: 90%; LD50 [11]: 32 mg/kg |
| COc1ccc(Cl)c2c1CCC(CN1CCN(CCO)CC1)=C2 | 249% | 236% | 187% | 191% | – |
| C=CCN1CCN(CC2=Cc3c(Cl)ccc(OC)c3CC2)CC1.Cl | 164% | 127% | 159% | 137% | – |
| CNCC1=Cc2c(Cl)ccc(OC)c2CC1.Cl | – | – | – | – | Activity [7]: 139%; Activity [8]: 120%; Activity [9]: 163%; Activity [10]: 127%; LD50 [11]: 32 mg/kg |
| COc1ccc(Cl)c2c1CCC(CN1CCC(OC(C)=O)(c3ccccc3)CC1)=C2.Cl.O | – | – | – | – | Activity [7]: 315%; Activity [8]: 345%; Activity [9]: 317%; Activity [10]: 320%; Activity [13]: inactive; Activity [14]: inactive; LD50 [11]: 32 mg/kg; Activity [15]: Toxic; Activity [16]: Toxic |
| COc1ccc(Cl)c2c1CCC(CN1CCC(C)CC1)=C2.Cl | – | – | – | – | Activity [7]: 158%; Activity [8]: 135%; Activity [9]: 128%; Activity [10]: 115%; LD50 [11]: 32 mg/kg |
| COc1ccc(Cl)c2c1CCC(CN1CCC(C(=O)NC3CCCCC3)CC1)=C2 | 107% | 95% | 219% | 154% | – |
| COc1ccc2c(c1)C=C(CN1CCCC1)CC2 | 114% | 98% | 149% | 129% | – |
| COc1ccc(Cl)c2c1CCC(CN1CCC(C(C)=O)(c3ccccc3)CC1)=C2.Cl | 143% | 124% | 134% | 122% | – |
| COc1ccc(Cl)c2c1CCC(CN1CCC(C(=O)N3CCCCC3)CC1)=C2.Cl.O | 170% | 124% | 235% | 149% | – |
| CCC(=O)OC1CCN(CC2=Cc3c(Cl)ccc(OC)c3CC2)CC1.Cl | 95% | 101% | 237% | 179% | – |
| COc1ccc(Cl)c2c1CCC(CN1CCC(C(N)=O)CC1)=C2.O | 314% | 329% | 274% | 132% | Activity [17]: inactive; Activity [13]: inactive; Activity [14]: inactive; Activity [15]: Non-toxic; Activity [16]: Non-toxic |
